Source: PubChem (Johns Hopkins Ion Channel Center)
TRPC4 block: inhibitors of mouse TRPC4 channel, primary screen, Fluo4 calcium, HEK293 TRPC4beta/mu-opioid cells. Short transient receptor potential channel 4 (Mus musculus), Q9QUQ5. DAMGO-evoked Fluo4 calcium flux; stronger effect = lower value. B-score at 10 µM. 300,000 tested, 0.39% active. AID 2247, 2010;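 active means B-score over 3 SD under the library average, no early fluorescence shift, positive overall ratio signal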
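Assay system: HEK293 cells with stable TRPC4beta plus mu-opioid receptor expression; Probe or stimulus: DAMGO in two steps, submaximal then maximal; Dosing: single-point compound dosing; Measured by: Fluo4 calcium-dye fluorescence, kinetic read; Read-out basis: B score from integrated Fluo4 fluorescence ratio.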
TRPC4 agonist: activators of mouse TRPC4 channel, primary screen, Fluo4 calcium, HEK293 TRPC4beta/mu-opioid cells | Short transient receptor potential channel 4 (Mus musculus), Q9QUQ5 | Fluo4 calcium fluorescence; stronger effect = higher value | B-score at 10 µM | 310,000 tested, 0.49% active;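 active means B-score above 5 SD of library B-scores, and initial fluorescence ratio not above library mean plus 5 SD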;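 further: positive B-score marks a calcium rise read as TRPC4 activation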
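Material: HEK293 stable line with TRPC4beta plus mu-opioid receptor; technique: Fluo4 calcium-sensitive dye fluorescence, kinetic, 1 Hz baseline; timing: Fluo4 dye loading 45 min at room temperature, 110 s recording; controls: assay buffer as low control, maximal DAMGO as high control; read-out: integrated baseline-normalised fluorescence ratio, converted to per-well B score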
TRPC4 PAM: positive allosteric modulators of TRPC4, primary screen, cell-based, mouse TRPC4beta, HEK293 mu-opioid, Fluo-4 calcium; Short transient receptor potential channel 4 (Mus musculus), Q9QUQ5; DAMGO EC20, Fluo-4 Ca2+ flux; stronger effect = higher value; B-score at 10 µM; 310,000 tested, 0.42% active;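 active means B-score of calcium response area above 5 SD of library B-scores, with initial fluorescence ratio within 5 SD of library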;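 further: B-score of integrated fluorescence ratio over time as area under calcium response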
TRPC6 inhibitor: mouse TRPC6 channel inhibitors, primary screen, cell-based, HEK293, membrane potential dye; B-score at 10 µM; ACh-evoked depolarization; stronger effect = lower value; 310,000 tested, 1.1% active;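 active means B-score under library mean minus 3 SD, initial fluorescence not abnormally high, positive integrated signal ratio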;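 further: B-score derived from integrated fluorescence ratio over the kinetic read; more negative B-score means stronger inhibition of depolarization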
Target sequence (Q61143 whole entry, looked up): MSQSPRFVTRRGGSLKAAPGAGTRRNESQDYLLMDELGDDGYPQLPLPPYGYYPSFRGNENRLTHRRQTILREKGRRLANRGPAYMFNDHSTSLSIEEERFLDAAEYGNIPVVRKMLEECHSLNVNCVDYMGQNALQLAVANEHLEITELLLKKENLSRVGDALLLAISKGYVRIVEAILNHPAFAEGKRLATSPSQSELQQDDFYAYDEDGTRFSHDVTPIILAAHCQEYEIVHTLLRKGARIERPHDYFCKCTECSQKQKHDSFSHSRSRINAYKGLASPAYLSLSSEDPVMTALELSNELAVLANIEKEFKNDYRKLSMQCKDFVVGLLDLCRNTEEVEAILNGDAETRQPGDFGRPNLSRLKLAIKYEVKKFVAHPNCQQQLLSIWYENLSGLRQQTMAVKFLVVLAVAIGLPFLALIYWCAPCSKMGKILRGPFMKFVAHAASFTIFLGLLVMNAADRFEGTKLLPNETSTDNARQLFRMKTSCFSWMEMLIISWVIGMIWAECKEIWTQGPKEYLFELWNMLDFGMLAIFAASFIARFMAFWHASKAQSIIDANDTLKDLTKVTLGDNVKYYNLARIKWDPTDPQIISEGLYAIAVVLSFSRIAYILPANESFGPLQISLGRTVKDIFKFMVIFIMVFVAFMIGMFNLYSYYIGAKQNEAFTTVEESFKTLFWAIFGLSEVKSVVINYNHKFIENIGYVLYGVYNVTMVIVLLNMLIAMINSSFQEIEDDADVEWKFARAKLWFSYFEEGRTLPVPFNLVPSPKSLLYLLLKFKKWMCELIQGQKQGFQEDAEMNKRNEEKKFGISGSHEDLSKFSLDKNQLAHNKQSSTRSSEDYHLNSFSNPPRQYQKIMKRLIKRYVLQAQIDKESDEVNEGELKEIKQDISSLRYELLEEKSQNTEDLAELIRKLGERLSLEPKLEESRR
TRPC6 activator: mouse TRPC6 channel activators, primary screen, cell-based, HEK293, membrane potential dye; 310,000 tested, 0.13% active; HEK293-TRPC6 membrane potential dye fluorescence; stronger effect = higher value; Short transient receptor potential channel 6 (Mus musculus), Q61143; B-score at 10 µM; AID 2550, 2010;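 active means B-score of the integrated fluorescence ratio above library mean plus 3 SD, and starting fluorescence ratio within library mean plus 5 SD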;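 further: higher score means more depolarization so channel activation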
An asterisk follows results filed as active; i = inactive. Hits are enriched below; roughly 2.3% of the tested compounds scored in any of these assays.

SMILES | TRPC4 block | TRPC4 agonist | TRPC4 PAM | TRPC6 inhibitor | TRPC6 activator
CCN(CC)C(=O)C1CCN(C(=O)c2oc3ccc(C)cc3c2C)CC1 | i | i | i | i | i
CCOP(=O)(c1ccccc1)c1nc(-c2ccccc2Cl)oc1N1CCCCC1 (stereo unspecified) | i | i | 17* | i | i
COc1ccc(CNC(=O)CN(C)Cc2ccccc2F)cc1OC | -6* | i | i | i | i
O=C(O)CCC(=O)N1CCN(c2nc3ccccc3s2)CC1 | i | i | 20* | i | i
O=C(NCCN1CCOCC1)c1cc(-c2ccc(Cl)cc2Cl)on1 | i | i | i | i | i
CC(C)c1ccccc1NC(=S)NN(Cc1ccccc1)c1ccccc1 | i | i | 27* | i | i
CCC(C)NC(=O)N[C@@H](Cc1ccccc1)C(=O)O (stereo partly specified) | i | i | i | i | i
O=c1c2ccccc2ncn1-c1ccc([N+](=O)[O-])cc1[N+](=O)[O-] | i | i | i | i | i
CCOc1cccc(OCCCNCCCOC)c1 | i | i | 11* | i | i
COc1cccc(OCCOCCNCCO)c1 | i | 89* | i | i | i
Cc1ccsc1/C=C(\C#N)C(=O)Nc1c(C)n(C)n(-c2ccccc2)c1=O | i | i | 11* | i | i
COc1ccc(C(CNC(=O)c2ccc3c(c2)OCCO3)N(C)C)cc1 (stereo unspecified) | i | 164* | i | i | i
CC(C)(C)c1cc(NC(=O)c2cccc([N+](=O)[O-])c2)no1 | i | i | i | i | i
CN(C)C(CNC(=O)CCc1c[nH]c2ccccc12)c1ccccc1 (stereo unspecified) | i | 138* | i | i | i
CCN(CC)C(=O)C1CCCN(Cc2cccc(Oc3ccccc3)c2)C1 (stereo unspecified) | -7* | i | i | i | i
CC(C)(Oc1ccc(Cl)cc1)C(=O)NCC(c1cccs1)N1CCOCC1 (stereo unspecified) | i | i | i | i | i
C=C(C)CN(CC)c1nc(N)c2c(N)nc3c(c2c1C#N)CC(=O)N3C12CC3CC(CC(C3)C1)C2 | i | i | i | i | i
CC1CCCCC1NC(=O)CCNS(=O)(=O)c1cc(Br)cnc1N (stereo unspecified) | i | i | i | i | i
Cc1cccc(N2CCN(C(=O)CN3CCOc4ccccc43)CC2C)c1 (stereo unspecified) | i | i | i | i | i
Cn1nc(C(=O)OCC(=O)NCCc2ccccc2)c2ccccc2c1=O | i | i | i | i | i
CC1CC(C)CN(CCCNC(=O)c2ccc3c(SCC(=O)O)c4c(nc3c2)CCC4)C1 (stereo unspecified) | i | 76* | i | i | i
CCCCSCCCNC(=O)c1ccc2c(c1)N(CC)C(=O)c1ccccc1S2=O (stereo unspecified) | i | i | i | i | i
CC(=O)[C@@H]1[C@@H]2C(=O)N(c3ccc(F)c(Cl)c3)C(=O)[C@@H]2C2c3ccccc3C=CN21 (stereo partly specified) | -7* | i | i | i | i
CC1(C)CC(=O)c2cc(C(=O)NCc3ccco3)c(=O)n(-c3ccc(Cl)cc3)c2C1 | i | 121* | i | i | i
O=C(NCc1ccccc1)C1CCCN1S(=O)(=O)c1ccc(Cl)cc1 (stereo unspecified) | i | i | i | i | i
SMILES | TRPC4 block | TRPC4 agonist | TRPC4 PAM | TRPC6 inhibitor | TRPC6 activator
CC1CCN(c2ccc([N+](=O)[O-])cn2)CC1 | i | i | i | i | i
COc1ccc(-c2nc(CSCC(=O)NC3CC3)c(C)o2)cc1OC | i | i | i | i | i
Cc1sc(NC(=O)c2ccco2)c(C(c2ccc(F)cc2)N2CCN(C)CC2)c1C (stereo unspecified) | i | i | 34* | i | i
CN(C)S(=O)(=O)c1ccc(C(=O)NCCSc2ccccc2)cc1 | i | i | i | i | i
CC(=O)Nc1ccc(C2(c3ccc(NC(C)=O)cc3)C(=O)Nc3ccccc32)cc1 | -7* | 58* | i | i | i
O=C(NC1CCCC1)c1sc(=S)n2c1[nH]c(=O)c1ccccc12 | i | 83* | i | i | i
Cc1ccc(-n2c(SCC(=O)O)nc3sc4c(c3c2=O)C(C)CCC4)cc1 (stereo unspecified) | i | i | 11* | i | i
COc1ccc(C(=O)Nn2c(C)nc3ccccc3c2=O)cc1 | i | i | i | i | i
O=C1COc2ccc(N3C(=O)C=CC3=O)cc2N1 | -7* | i | i | i | i
CCOC(=O)C(CCCCCOc1ccccc1[N+](=O)[O-])C(=O)OCC | -6* | i | i | i | i
Cc1ccc(S(=O)(=O)Nc2nc3ccc(S(C)(=O)=O)cc3s2)cc1 | i | i | i | i | i
CN(Cc1ccccc1F)C(=O)c1ccccc1Sc1ccccc1C#N | i | i | i | i | i
Cn1c(N2CCN(C(=O)Nc3ccc(C(F)(F)F)cc3)CC2)nc2ccccc21 | i | 94* | i | i | i
Cc1ccccc1-n1c(SCC(=O)O)nc2sc3c(c2c1=O)CCCC3 | i | i | i | i | i
Cc1onc(-c2ccccc2Cl)c1C(=O)Nc1ccc(S(=O)(=O)N2CCCC2)cc1 | i | i | 10* | i | i
COC(=O)c1ccc(C2C(C(=O)Nc3ccc(C)cc3C)=C(C)Nc3ncnn32)cc1 (stereo unspecified) | i | i | i | i | i
c1ccc2cc(OCCCn3ccnc3)ccc2c1 | i | 53* | 11* | i | i
O=S(=O)(c1ccccc1)N1CCN(c2ccnc3cc(Cl)ccc23)CC1 | i | i | 13* | i | i
COc1ccc(N2CCN(C(=O)CN(Cc3ccc(Cl)cc3)S(C)(=O)=O)CC2)cc1 | i | i | i | i | i
Cc1cc(C)cc(NC(=O)c2nnn(Cc3cc(C)ccc3C)c2N)c1 | i | i | 17* | i | i
Cc1ccc(CSc2nnc(-c3cccs3)n2C)cc1 | i | i | i | i | i
O=C1CC2(CCN(S(=O)(=O)c3ccccc3)CC2)Oc2ccccc21 | i | i | 50* | i | i
O=[N+]([O-])c1ccccc1OCCCN1CCc2ccccc2C1 | i | i | i | i | i
